# Screening results from PubChem.
# An excerpt weighted towards active compounds, which were near 2.9% of everything screened.
# FGF22 binding = FGF22 (human) thermal shift binding. Q9HCT0. recombinant FGF22 thermal shift, SYPRO orange fluorescence; percent of sucrose octasulfate shift, DMSO zero. activity (Tm shift, normalised), % at 9.99 µM. actives 1.5% (n = 340,000);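 active = mean Tm shift, scaled 0 neutral to 100 positive control, at about 1.3% or above, every replicate too, limit read from the data; inconclusive = no clear call, values can overlap the other calls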
# Target sequence (Q9HCT0 whole entry, looked up): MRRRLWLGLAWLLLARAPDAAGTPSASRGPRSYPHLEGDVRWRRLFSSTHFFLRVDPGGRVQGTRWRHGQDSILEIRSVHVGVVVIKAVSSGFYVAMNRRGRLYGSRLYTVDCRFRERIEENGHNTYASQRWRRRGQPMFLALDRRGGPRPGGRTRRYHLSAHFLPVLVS
# PglD DTNB = PglD (C. jejuni) enzyme inhibition | AID 602405 | purified PglD enzyme, DTNB colorimetric CoA detection | inhibition, % at 12.5 µM | actives 0.098% (n = 360,000); in the data active = inhibition above about 16%, passing the limit was not always enough; inconclusive = no clear call, values can overlap the other calls
# Cneo AK release = Cryptococcus neoformans lysis via adenylate kinase release; C. neoformans lysis, adenylate kinase release luminescence, 4 h; normalised: neutral wells 0, clomiphene wells 100; actives 0.2% (n = 360,000); AID 651654; lysis activity, % at 15 µM;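 active = mean lysis activity across replicates of at least 80%, whatever share of replicates individually reach that level; inactive = mean lysis activity below 80%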
#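 Material – Cryptococcus neoformans yeast cells · Quantity – 5 × 10^6 yeast cells/mL · Buffer or medium – YPD medium · Compound – single dose · Timing – 4 h static compound exposure, 37 °C, read 1 h post-reagent · Signal – adenylate kinase release luminescence · Read-out basis – lysis from increased AK signal · Benchmarks – Clomiphene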
# Ecoli rRNA inh = inhibits bacterial ribosomal RNA function over humanized ribosomes; E. coli WT GFP vs humanized-ribosome RFP mutants, fluorescence, 24 h; active compounds read low; DMSO median 0, no signal -100; GFP signal change (wild-type ribosome), % (test concentration not listed); actives 1.6% (n = 350,000);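 active = significant combined selectivity score with lowered wild-type GFP, culture density cut under 30%, mutant RFP and density less affected; inactive = any of these conditions unmet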
# PGC1a acetyl inh = modulators of PGC1a acetylation | AID 651687 | inhibition, % at 15.6 µM | actives 0.17% (n = 350,000) | U2OS PGC1a acetylation, AlphaScreen anti-acetyl-lysine; with virally co-expressed GCN5 acetyltransferase;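 active = every replicate shows inhibition of at least 40%; inconclusive = mean inhibition at least 40% but some replicate below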
# Vif imaging = blocks HIV Vif function; AID 602346; HEK293T cells, Vif self-association by quenched fluorescence, imaging, 24 h; inhibition, % at 7.49 µM; actives 0.35% (n = 340,000); in the data active = inhibition above about 50%, passing the limit was not always enough; inconclusive = no clear call, values can overlap the other calls; inactive = below about 31%
# A number is an active result; . = inactive; ? = inconclusive; / = no result shown.
SMILES,FGF22 binding,PglD DTNB,Cneo AK release,Ecoli rRNA inh,PGC1a acetyl inh,Vif imaging
Cc1cc(OCC(=O)O/N=C(\N)Cc2cccs2)ccc1Br,.,.,.,-24,.,.
COc1ccc2nc(NC(=O)Nc3cccc4ccccc34)sc2c1,/,/,/,-23,.,.
CC(C)C#Cc1ccc([C@@H]2[C@H](CO)N3C(=O)CN(C(=O)NC4CCCCC4)C[C@@H]23)cc1,/,/,/,.,.,/
O=C(C[C@@H]1C[C@@H]2c3cc(NC(=O)C4CCOCC4)ccc3O[C@@H]2[C@@H](CO)O1)NCc1cc(F)ccc1F,.,.,.,.,.,/
Cc1ccc(S(=O)(=O)Nc2ccc3c(c2)C(=O)N([C@H](C)CO)C[C@@H](C)[C@@H](CN(C)S(=O)(=O)c2cn(C)cn2)O3)cc1,.,.,.,.,.,/
O=C(C[C@@H]1CC[C@H]2NC[C@H](O)COC[C@@H]2O1)Nc1ccccc1,.,.,.,.,.,/
CC(=O)N(C)C[C@H]1Oc2cc(C#Cc3ccccn3)ccc2S(=O)(=O)N([C@@H](C)CO)C[C@H]1C,.,.,.,.,.,/
CCOc1ccc(C(C)=O)cc1COC(=O)c1cc([N+](=O)[O-])ccc1N1CCOCC1,.,.,.,.,.,71
CO[C@H]1CN(C)C(=O)c2cc(NC(C)=O)ccc2OC[C@H](C)N(Cc2cccc(F)c2)C[C@@H]1C,/,.,87,.,.,/
CO[C@H]1CN(C)C(=O)c2ccc(NC(=O)C3CC3)cc2OC[C@@H](C)N(Cc2ccncc2)C[C@@H]1C,.,.,.,/,.,/
O=C1c2ccccc2C(c2nnnn2Cc2ccccc2)N1CCc1ccccc1F (configuration not stated),.,/,/,-21,/,/
Cc1cccc2sc(NC(=O)CN3C(=O)C4CC=CCC4C3=O)nc12 (configuration not stated),44,/,/,.,.,.
O=[N+]([O-])c1ccc(S(=O)(=O)N2CCN(c3ccccn3)CC2)cc1,43.0,.,.,.,.,.
COc1ccc(N(C)S(=O)(=O)c2ccc(Cl)c(C(=O)NCCc3ccc(Cl)cc3)c2)cc1,43,/,/,.,.,.
O=C(CCN1C(=O)/C(=C/c2ccccc2Cl)SC1=S)N1CCCC1,.,.,.,.,.,.
O=C(O)c1cc([N+](=O)[O-])ccc1NCCO,/,/,/,/,/,.
CC(=O)N1CCc2cc(N=NC3=C(O)CC(C)(C)CC3=O)ccc21,43,/,/,.,/,.
C/C=C/c1ccc2c(c1)O[C@@H](CN(C)C(=O)C1CCOCC1)[C@H](C)CN([C@@H](C)CO)S2(=O)=O,.,.,.,.,.,/
O=C(O)CC(NC(=O)C12CC3CC(CC(C3)C1)C2)c1cccc([N+](=O)[O-])c1 (configuration not stated),43,.,.,.,.,.
CC(C)NC(=O)Nc1ccc2c(c1)C(=O)N([C@@H](C)CO)C[C@H](C)[C@@H](CN(C)Cc1ccc(C(F)(F)F)cc1)OCCCC[C@@H](C)O2,.,.,.,.,.,/
CO[C@H]1CC[C@@H]2CCOc3ccc(C#N)cc3C(=O)N(C)C[C@H](OC)[C@@H](C)C(=O)N(C)C[C@@H]1O2,.,.,.,.,/,/
CO[C@H]1CC[C@H]2CCN(C)C(=O)[C@H](C)[C@@H](OC)CN(C)C(=O)c3cccc(C#N)c3OC[C@H]1O2,.,.,.,.,.,/
CCC(=O)Nc1ccc2c(c1)C(=O)N(C)C[C@H](OC)[C@@H](C)CN(C(=O)c1cnccn1)[C@H](C)CO2,.,.,.,.,.,/
COc1ccccc1C(=O)Nc1ccc2c(c1)C(=O)N(C)[C@@H]1CC[C@@H](CC(=O)NCc3ccc(Cl)c(Cl)c3)O[C@@H]1CO2,.,.,.,.,.,/
CC(C)NC(=O)N(C)C[C@H]1Oc2ccc(NC(=O)CCN3CCOCC3)cc2CC(=O)N([C@H](C)CO)C[C@@H]1C,.,.,.,.,.,/
SMILES,FGF22 binding,PglD DTNB,Cneo AK release,Ecoli rRNA inh,PGC1a acetyl inh,Vif imaging
O=C(C1CCOCC1)N1CC[C@@H]2[C@@H](CO)Nc3ccc(Br)cc3[C@@H]21,.,.,91.4,.,.,/
O=C(O)c1ccccc1C(=O)NNc1ccc(Cl)cc1Cl,44,/,/,.,/,.
CC1CC2(C)Oc3ccccc3CC2C(C)C1CNCCCN(C)C (configuration not stated),43,/,/,.,/,.
CCCC(=O)Nc1ccc2c(c1)OC[C@@H](C)N(Cc1cccc(F)c1)C[C@H](C)[C@H](OC)CN(C)C2=O,.,.,.,.,.,/
O=C(C[C@@H]1C=C[C@H](NC(=O)c2ccc3c(c2)OCO3)[C@H](CO)O1)NCc1ccc(Cl)cc1,.,.,.,.,.,/
CCOc1ccc2[nH]c3c(N4CCN(C(=O)c5ccco5)CC4)ncnc3c2c1,.,.,.,-36,.,.
